Data set [1] can be described thus: Brain distribution of DOX after iv injection. It counts as in vivo. Particulars: ICR mice, iv 2.5 mg DOX/kg.
The nature of data set [2]: Saturated solubility of DOX in PBS. In kind it is physicochemical. Particulars: phosphate-buffered saline (PBS), pH 7.2, aqueous buffer.
The nature of data set [3]: In vivo imaging of DiR-loaded micelles. Particulars: nude mice, free dye (not shown). In outline: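 DiR physically entrapped in CS-SA micelles. Anesthetized nude mice were dosed via tail vein at 25 mg CS-SA/kg. Whole-body fluorescence was imaged at set time points after injection. The brain was excised 0.5 h post-injection for ex vivo fluorescence imaging, with a blank brain as negative control.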

Values after ≈ are worked out from the molar mass of the structure shown. “Also recorded” adds a separate entry of the source.

Take `COc1cccc2c1C(=O)c1c(O)c3c(c(O)c1C2=O)C[C@@](O)(C(=O)CO)C[C@@H]3O[C@H]1C[C@H](N)[C@H](O)[C@H](C)O1.Cl` [DOX · HCl, DOX hydrochloride]: in data set [1], the “drug detection in brain” value is “not detected in brain; also recorded: no drug signal was detected in brain”.

For orientation: solubility means the concentration that dissolves in the medium under given conditions. Low readings indicate a poorly soluble substance, high ones a readily soluble substance. For `COc1cccc2c1C(=O)c1c(O)c3c(c(O)c1C2=O)C[C@@](O)(C(=O)CO)C[C@@H]3O[C@H]1C[C@H](N)[C@H](O)[C@H](C)O1` [DOX, Doxorubicin], the solubility in data set [2] was 76 µg/mL (≈ 140 µM).

Regarding `CCCCCCCCCCCCCCCCCCN1/C(=C/C=C/C=C/C=C/C2=[N+](CCCCCCCCCCCCCCCCCC)c3ccccc3C2(C)C)C(C)(C)c2ccccc21.[I-]` [DiR], in data set [3], the fluorescence in brain entry is “fluorescence was not seen in brain”.

The values are drawn from article PMC3396390 (International Journal of Nanomedicine, 2012).
